The values that follow come from ChEMBL document CHEMBL3414471 (J Med Chem, 2015).

Series [1] deals with Salmonella typhimurium. The series is described as follows: Mutagenic activity in Salmonella typhimurium TA1535 at 10 to 100 uM by ames test in presence of S9 mixture. The series is classed as toxicity, organism-based. The note with it: salmonella enterica subsp. enterica serovar typhimurium. The method, boiled down:
(§1)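 Ames fluctuation test in Salmonella strains TA98, TA100, TA1535 and TA1537, with and without S9, at 10, 50 and 100 µM; scored negative or positive.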

Series [2] concerns the target T1, 5-hydroxytryptamine receptor 2B (Homo sapiens, UniProt P41595). The series is described as follows: Agonist activity at human 5-HT2B receptor expressed in HEK293 cells assessed as calcium flux by FLIPR assay relative to 5-HT. The series is classed as functional, cell-based. The method, boiled down: (§2)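 Flp-In-293 cells stably expressing human 5-HT2A, 5-HT2B or 5-HT2C-INI; grown 24–48 h in DMEM/10% dialyzed FBS, plated on poly-L-Lys at 12000 cells/well in 1% dialyzed FBS for 24 h. Loaded 1 h at 37 °C with calcium dye in HBSS, 20 mM Hepes pH 7.40, 2.5 mM probenecid.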
On the technique in general: Calcium flux is commonly read through the fluorescence of an indicator in the cells.

Series [3] concerns Salmonella typhimurium. The series is described as follows: Mutagenic activity in Salmonella typhimurium TA1535 at 10 to 100 uM by ames test. It counts as toxicity, organism-based. The note with it: salmonella enterica subsp. enterica serovar typhimurium. The method, boiled down: as §1
Series [4] is described as follows: Plasma protein binding in human at 10 uM. The series is classed as ADME, cell-free. The method, boiled down: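 Human plasma protein binding determined at 10 µM compound, expressed as % bound.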
The subject of series [5] is Salmonella typhimurium. The series is described as follows: Mutagenic activity in Salmonella typhimurium TA100 at 10 to 100 uM by ames test in presence of S9 mixture. The series is classed as toxicity, organism-based. The following applies: salmonella enterica subsp. enterica serovar typhimurium. The procedure, abridged: as §1
For series [6], the system named is Salmonella typhimurium. The series is described as follows: Mutagenic activity in Salmonella typhimurium TA98 at 10 to 100 uM by ames test. It counts as toxicity, organism-based. The following applies: salmonella enterica subsp. enterica serovar typhimurium. The method, boiled down:
as §1

A further series deals with Liver microsome. Briefly: Metabolic stability in human liver microsomes. It counts as ADME. The method, boiled down:
(§3)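 Incubation with human or CD-1 mouse liver microsomes for 1 h; stability expressed as % parent compound remaining.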
For orientation: Liver microsomes are a subcellular fraction often used to study metabolism.

The target of series [7] is Voltage-gated inwardly rectifying potassium channel KCNH2 (Homo sapiens, UniProt Q12809). The series is described as follows: Inhibition of human ERG channel expressed in CHO cells by patch clamp method. It counts as cell-based.
Chain of Voltage-gated inwardly rectifying potassium channel KCNH2 (Q12809 whole entry): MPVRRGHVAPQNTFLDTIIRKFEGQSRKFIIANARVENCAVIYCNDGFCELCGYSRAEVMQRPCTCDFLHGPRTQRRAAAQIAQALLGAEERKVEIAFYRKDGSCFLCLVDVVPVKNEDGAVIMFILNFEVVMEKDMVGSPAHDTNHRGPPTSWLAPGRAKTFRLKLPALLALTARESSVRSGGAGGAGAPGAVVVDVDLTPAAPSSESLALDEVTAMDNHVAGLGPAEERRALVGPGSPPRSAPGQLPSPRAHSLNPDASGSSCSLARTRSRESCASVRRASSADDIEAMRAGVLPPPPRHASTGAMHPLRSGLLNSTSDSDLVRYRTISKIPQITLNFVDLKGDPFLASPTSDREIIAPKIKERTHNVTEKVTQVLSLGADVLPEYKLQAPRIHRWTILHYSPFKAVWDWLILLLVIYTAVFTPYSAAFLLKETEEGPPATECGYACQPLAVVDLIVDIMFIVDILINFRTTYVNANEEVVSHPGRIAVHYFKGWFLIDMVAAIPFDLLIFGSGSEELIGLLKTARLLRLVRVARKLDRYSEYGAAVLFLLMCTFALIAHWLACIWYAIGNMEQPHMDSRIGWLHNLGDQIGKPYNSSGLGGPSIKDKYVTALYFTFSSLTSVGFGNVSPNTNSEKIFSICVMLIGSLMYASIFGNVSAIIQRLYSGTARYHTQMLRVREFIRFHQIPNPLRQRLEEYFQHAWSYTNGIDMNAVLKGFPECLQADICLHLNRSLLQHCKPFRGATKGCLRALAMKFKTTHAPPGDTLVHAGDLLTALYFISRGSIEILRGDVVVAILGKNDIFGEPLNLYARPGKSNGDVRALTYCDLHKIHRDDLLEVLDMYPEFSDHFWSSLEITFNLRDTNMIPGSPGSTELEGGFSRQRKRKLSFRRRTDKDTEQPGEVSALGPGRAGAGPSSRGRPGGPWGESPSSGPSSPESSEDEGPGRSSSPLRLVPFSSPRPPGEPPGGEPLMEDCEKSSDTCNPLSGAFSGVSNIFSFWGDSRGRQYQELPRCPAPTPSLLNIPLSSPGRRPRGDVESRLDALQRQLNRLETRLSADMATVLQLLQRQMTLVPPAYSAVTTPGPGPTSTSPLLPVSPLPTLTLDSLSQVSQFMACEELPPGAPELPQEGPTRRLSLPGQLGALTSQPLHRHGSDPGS
Series [8] relates to Salmonella typhimurium. The series is described as follows: Mutagenic activity in Salmonella typhimurium TA98 at 10 to 100 uM by ames test in presence of S9 mixture. The series is classed as toxicity, organism-based. The note with it: salmonella enterica subsp. enterica serovar typhimurium. The procedure, abridged:
as §1

Series [9] can be described thus: Permeability from apical to basolateral side in human Caco2 cells at pH 7.4. The note with it: caco-2, pH 7.4. The series is classed as ADME, cell-based. The procedure, abridged: (§4)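 Caco-2 monolayer permeability measured A–B and B–A in pH 7.4 buffer, reported as ×10−6 cm/s; A–B/B–A ratio derived from these.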
(In general: Caco-2 monolayers are a common model of the intestinal barrier.)

The target in series [10] is T2, 5-hydroxytryptamine receptor 2A (Homo sapiens, UniProt P28223). The series is described as follows: Agonist activity at human 5-HT2A receptor expressed in HEK293 cells assessed as calcium flux at 10 uM by FLIPR assay. It counts as functional, cell-based. The method, boiled down:
(§5)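 Flp-In-293 cells stably expressing human 5-HT2A, 5-HT2B or 5-HT2C-INI, grown in DMEM with 10% dialyzed FBS, then plated for 24 h in 1% dialyzed FBS. Cells were loaded 1 h at 37 °C with calcium dye in Hepes-buffered HBSS, pH 7.40, containing 2.5 mM probenecid. FLIPR read 10 s baseline, then 120 s after drug addition.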

Series [11] concerns Salmonella typhimurium. Briefly: Mutagenic activity in Salmonella typhimurium TA1537 at 10 to 100 uM by ames test in presence of S9 mixture. It counts as toxicity, organism-based. The following applies: salmonella enterica subsp. enterica serovar typhimurium. The method, boiled down:
as §1

A short description of series [12]: Permeability from basolateral to apical side in human Caco2 cells at pH 7.4. The following applies: caco-2, pH 7.4. It counts as ADME, cell-based. The method, boiled down:
as §4

In series [13] the target is T1, 5-hydroxytryptamine receptor 2B. The series is described as follows: Agonist activity at human 5-HT2B receptor expressed in HEK293 cells assessed as calcium flux by FLIPR assay. It counts as functional, cell-based.
Series [14] has as its target T3, 5-hydroxytryptamine receptor 2C (Homo sapiens, UniProt P28335).
T3 sequence (P28335 whole entry): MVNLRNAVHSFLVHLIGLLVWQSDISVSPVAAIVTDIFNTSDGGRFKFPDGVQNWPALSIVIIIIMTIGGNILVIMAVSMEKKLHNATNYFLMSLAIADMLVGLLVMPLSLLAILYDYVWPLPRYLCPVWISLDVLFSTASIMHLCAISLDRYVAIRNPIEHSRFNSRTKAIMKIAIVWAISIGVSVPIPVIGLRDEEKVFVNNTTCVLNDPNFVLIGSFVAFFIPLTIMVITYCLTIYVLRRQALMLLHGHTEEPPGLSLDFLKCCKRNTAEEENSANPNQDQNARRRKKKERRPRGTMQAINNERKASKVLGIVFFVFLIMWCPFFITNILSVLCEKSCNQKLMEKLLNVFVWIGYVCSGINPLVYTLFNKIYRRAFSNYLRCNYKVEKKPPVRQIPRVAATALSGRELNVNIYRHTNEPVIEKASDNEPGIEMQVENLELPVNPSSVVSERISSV
The series is described as follows: Agonist activity at human 5-HT2C receptor expressed in HEK293 cells assessed as calcium flux by FLIPR assay. It counts as functional, cell-based.

In series [15] the test system is Salmonella typhimurium. Briefly: Mutagenic activity in Salmonella typhimurium TA100 at 10 to 100 uM by ames test. The series is classed as toxicity, organism-based. The note with it: salmonella enterica subsp. enterica serovar typhimurium. The procedure, abridged:
as §1

Series [16] has as its system Salmonella typhimurium. The series is described as follows: Mutagenic activity in Salmonella typhimurium TA1537 at 10 to 100 uM by ames test. It counts as toxicity, organism-based. The following applies: salmonella enterica subsp. enterica serovar typhimurium. The procedure, abridged:
as §1

The test system of another series is Liver. The series is described as follows: Metabolic stability in mouse liver microsomes. It counts as ADME. The procedure, abridged:
as §3

The target of series [17] is T4, 5-hydroxytryptamine receptor 2C (Homo sapiens) (UniProt P28335).
T4 sequence (whole entry): T3 sequence (P28335 whole entry)
The series is described as follows: Agonist activity at human 5-HT2C receptor expressed in HEK293 cells assessed as calcium flux by FLIPR assay relative to 5-HT. The series is classed as functional, cell-based. The procedure, abridged:
as §2

Series [18] concerns the target T1, 5-hydroxytryptamine receptor 2B. Briefly: Agonist activity at human 5-HT2B receptor expressed in HEK293 cells assessed as calcium flux at 10 uM by FLIPR assay. It counts as functional, cell-based. The procedure, abridged: as §5
Series [19] deals with T4, 5-hydroxytryptamine receptor 2C (Homo sapiens). Briefly: Agonist activity at human 5-HT2C receptor expressed in HEK293 cells assessed as calcium flux at 10 uM by FLIPR assay. The series is classed as functional, cell-based. The method, boiled down:
as §5

The target of series [20] is T2, 5-hydroxytryptamine receptor 2A. Briefly: Agonist activity at human 5-HT2A receptor expressed in HEK293 cells assessed as calcium flux by FLIPR assay relative to 5-HT. It counts as functional, cell-based. The procedure, abridged:
as §2

Series [21] shares this target. Briefly: Agonist activity at human 5-HT2A receptor expressed in HEK293 cells assessed as calcium flux by FLIPR assay. It counts as functional, cell-based.
Series [22] has as its target T1, 5-hydroxytryptamine receptor 2B. The series is described as follows: Agonist activity at 5HT2B receptor (unknown origin) relative to control. The method, boiled down:
as §2

For orientation: Emax means the size of the effect at its maximum, as opposed to the concentration needed. One may read the IC50 as the point on the concentration scale where inhibition reaches its midpoint. For orientation: EC50 means the concentration needed to bring the measured effect to its halfway point.

The source made the active and inactive calls. No cut-off for these calls is given here.

T2 sequence (P28223 whole entry): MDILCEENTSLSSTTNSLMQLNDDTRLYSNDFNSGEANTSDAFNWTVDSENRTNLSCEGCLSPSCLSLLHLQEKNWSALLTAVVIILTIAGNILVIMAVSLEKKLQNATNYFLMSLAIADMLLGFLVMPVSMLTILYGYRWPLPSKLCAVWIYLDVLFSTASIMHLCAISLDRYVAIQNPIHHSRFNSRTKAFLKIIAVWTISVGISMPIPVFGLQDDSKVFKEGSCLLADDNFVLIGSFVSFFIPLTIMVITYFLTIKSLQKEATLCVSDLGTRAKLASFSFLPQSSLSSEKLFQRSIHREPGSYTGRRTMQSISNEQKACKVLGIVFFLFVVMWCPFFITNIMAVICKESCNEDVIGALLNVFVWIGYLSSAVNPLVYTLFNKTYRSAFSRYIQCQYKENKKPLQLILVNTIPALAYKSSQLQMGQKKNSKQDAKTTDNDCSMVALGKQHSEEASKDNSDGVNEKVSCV
T1 sequence (P41595 whole entry): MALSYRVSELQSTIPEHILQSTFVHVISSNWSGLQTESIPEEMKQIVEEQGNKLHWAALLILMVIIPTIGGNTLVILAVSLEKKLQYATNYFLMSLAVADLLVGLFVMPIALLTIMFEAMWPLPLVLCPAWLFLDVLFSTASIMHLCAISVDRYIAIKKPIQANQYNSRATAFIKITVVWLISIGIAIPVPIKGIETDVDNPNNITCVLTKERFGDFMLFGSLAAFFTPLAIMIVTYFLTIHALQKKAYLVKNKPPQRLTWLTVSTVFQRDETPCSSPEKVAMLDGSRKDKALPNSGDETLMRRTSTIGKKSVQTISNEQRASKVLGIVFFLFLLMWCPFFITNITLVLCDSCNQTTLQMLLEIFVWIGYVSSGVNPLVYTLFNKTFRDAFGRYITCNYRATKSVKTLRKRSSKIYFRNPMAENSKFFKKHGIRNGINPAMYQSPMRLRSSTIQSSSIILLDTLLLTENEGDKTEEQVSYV

As for `C=CCOc1ccc(Cl)cc1[C@H]1C[C@@H]1CN.O=C(O)C(F)(F)F`, the Activity result in the series with Salmonella typhimurium [1], in the series on Salmonella typhimurium [3], in the series on Salmonella typhimurium [5], in the series on Salmonella typhimurium [6], in the series with Salmonella typhimurium [8] and in the series on Salmonella typhimurium [11] was “Non-toxic” throughout. Also, the Activity entry with Salmonella typhimurium [15] and with Salmonella typhimurium [16] was “Non-toxic” throughout. Moreover, the Emax worked out at 32% in series [2] and 80% in series [17]. Moreover, the PPB in series [4] was determined as 75%. For the same compound, the Stability with Liver microsome came to 52%; with Liver, 60%. This compound also showed an IC50 in series [7] of 0.27 µM. Moreover, the permeability was 356 nm/s in series [9] and 98 nm/s in series [12]. The result in [10] was inactive. In addition, the EC50 in series [13] was found to be 2.21 µM; in series [14], 0.06 µM.

With `CSCCOc1ccc(Cl)cc1[C@@H]1C[C@H]1CN`, the result in series [18] and in [10] was inactive. In addition, the EC50 in series [14] was found to be 1.76 µM. Moreover, in series [17], the Emax worked out at 11%.

As for `C=C(C)COc1ccc(Cl)cc1[C@@H]1C[C@H]1CN`, in series [2], the Emax was determined as 39%. The outcome in series [19] and in series [10] was inactive. Further, in series [13], the EC50 was 6.09 µM.

Regarding `C=CCOc1ccc(F)cc1[C@@H]1C[C@H]1CN`, the Emax in [20] turned out to be 56%; in [17] it was 87%. In addition, in [18], the result was inactive. The EC50 in [14] turned out to be 0.157 µM; in series [21], 0.697 µM.

Turning to `CCCCOc1ccc(Cl)cc1[C@@H]1C[C@H]1CN`, the result in [18] was inactive. Besides, the EC50 in series [14] was 0.683 µM. For the same compound, the Emax in series [17] is 50%.

For `NC[C@@H]1C[C@H]1c1cc(F)ccc1OCCF`, the Emax in series [20] was found to be 20%; in [17] it was 77%. Moreover, the result in [18] was inactive. The values for the EC50 in series [14] and in series [21] were 0.514 µM and 2.99 µM, respectively.

Take `CCCOc1ccc(F)cc1[C@H]1C[C@@H]1CN`: the Emax in [2] stood at 33%; in [20], 15%; in series [17], 88%. The figures for the EC50 in [13], in [14] and in series [21] were 1.99 µM, 0.011 µM and 1.02 µM, respectively.

As for `CCCCOc1ccc(Cl)cc1[C@H]1C[C@@H]1CN`, the result in series [18] was inactive. Also, in series [14], the EC50 worked out at 0.288 µM. The Emax in [17] was found to be 33%.

Take `NC[C@H]1C[C@@H]1c1cc(Cl)ccc1OCC(F)F`: the values for the Emax in [2], in series [20] and in series [17] were 27%, 31% and 81%, respectively. Besides, the EC50 is 0.839 µM in series [13], 0.091 µM in [14] and 1.81 µM in series [21].

As to `CSCCOc1ccc(Cl)cc1[C@H]1C[C@@H]1CN`, the result in [18] and in series [10] was inactive. Moreover, in series [14], the EC50 was 0.244 µM. Besides, in series [17], the Emax was determined as 24%.

`C#CCOc1ccc(Cl)cc1[C@H]1C[C@@H]1CN`: the Emax turned out to be 29% in [2], 21% in series [20] and 65% in series [17]. Besides, the figures for the EC50 in [13], in [14] and in series [21] were 4.6 µM, 0.063 µM and 1.01 µM, respectively.

`c1cc2c3c(c1)[C@H]1CCC[C@H]1N3CCNC2` displayed a maximal effect (Emax) in series [22] of 40%.

With `COCCOc1ccc(Cl)cc1[C@H]1C[C@@H]1CN`, the result in series [18] and in series [10] was inactive. In addition, in series [14], the EC50 came out at 0.183 µM. Moreover, in series [17], the Emax came to 8%.

In series [22], `c1cc2c3c(c1)[C@H]1CCC[C@H]1CN3CCNC2` displayed an Emax of 50%.

`C=C(F)COc1ccc(F)cc1[C@H]1C[C@@H]1CN`: in series [18], the result was inactive. Also, the values for the EC50 in series [14] and in series [21] were 0.022 µM and 1.67 µM, respectively. In series [17], the Emax was found to be 91%.

Turning to `C=C(F)COc1ccc(Cl)cc1[C@@H]1C[C@H]1CN`, in series [2], the Emax is 33%. For the same compound, the outcome in series [19] and in series [10] was inactive. Further, the half-maximal effective concentration (EC50) in [13] was 6.88 µM.

For `C=C(F)COc1ccc(F)cc1[C@@H]1C[C@H]1CN`, the outcome in series [18] and in series [10] was inactive. The EC50 in [14] turned out to be 0.985 µM. For the same compound, in series [17], the Emax is 62%.
